APOBEC3A inh: inhibitors of human APOBEC3A DNA deaminase. inhibition, % at 20 µM. hit rate 0.41% among 330,000. P31941. recombinant A3A, FAM/TAMRA ssDNA deamination fluorescence;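 active = at least 40% inhibition at 20 µM here, with at most 30% in a related deaminase screen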;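 also: plate controls were A3A with DMSO for no effect and wells lacking A3A enzyme for full effect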
Keap1-Nrf2 PPI: Keap1-Nrf2 (human) interaction inhibition. Keap1 Kelch-Nrf2 peptide fluorescence polarization, 1536-well. inhibition, % at 9.4 µM. AID 504523. hit rate 0.15% among 340,000; in the data active = inhibition above about 12%;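 also: human Keap1 Kelch domain with fluorescein labeled Nrf2 9mer peptide probe; 0% = neutral control wells and 100% = peptide positive control; higher means more block of Keap1 binding to Nrf2 peptide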
Target sequence (Q14145 whole entry, looked up, the tested form may be a part): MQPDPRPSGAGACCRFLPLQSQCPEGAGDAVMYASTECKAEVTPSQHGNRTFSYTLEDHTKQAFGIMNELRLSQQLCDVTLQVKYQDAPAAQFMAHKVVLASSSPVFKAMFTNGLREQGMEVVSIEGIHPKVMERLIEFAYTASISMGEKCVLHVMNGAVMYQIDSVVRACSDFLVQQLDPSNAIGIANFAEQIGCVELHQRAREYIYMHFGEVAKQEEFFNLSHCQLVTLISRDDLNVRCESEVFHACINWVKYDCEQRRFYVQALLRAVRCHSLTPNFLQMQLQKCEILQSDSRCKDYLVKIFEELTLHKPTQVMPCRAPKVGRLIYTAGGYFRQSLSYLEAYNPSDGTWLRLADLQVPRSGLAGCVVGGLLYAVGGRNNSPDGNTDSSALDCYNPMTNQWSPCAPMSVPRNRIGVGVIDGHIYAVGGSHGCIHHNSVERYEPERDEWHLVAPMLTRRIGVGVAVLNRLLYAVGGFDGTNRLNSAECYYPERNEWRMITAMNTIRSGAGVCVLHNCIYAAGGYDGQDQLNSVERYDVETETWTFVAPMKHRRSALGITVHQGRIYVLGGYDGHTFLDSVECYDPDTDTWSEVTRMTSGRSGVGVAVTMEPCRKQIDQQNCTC
CAL PDZ FP-1: blocks peptide binding to the human CAL PDZ domain; purified CAL PDZ, TMR-peptide fluorescence polarization, 1 h; inhibition, % at 24.9 µM; hit rate 0.92% among 300,000;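 active = mean inhibition of at least 30% with at least half of replicates also reaching 30%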;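 also: 0% = DMSO neutral control and 100% = excess unlabeled competitor peptide PRC23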
C-LANA FP: inhibitors of KSHV LANA C-terminal domain DNA binding. MBP-C-LANA/FAM-LBS DNA binding, fluorescence polarization. inhibition, % at 9 µM. hit rate 0.078% among 340,000. AID 504423;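 active = highest replicate inhibition at or above 60% at 9 µM, even if other replicates fall short; inactive = all replicates below 60% inhibition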;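 also: 0% = neutral control wells and 100% = 4 µM acridine orange control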
CAL PDZ FP-2: inhibitors of human CAL PDZ peptide binding | hit rate 0.02% among 330,000 | Q9HD26 | inhibition, % at 20 µM | purified CAL PDZ, TMR-peptide fluorescence polarization, 1 h;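 active = highest replicate inhibition of at least 40%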;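 also: plate controls were DMSO neutral control wells for no effect and unlabeled competitor peptide control wells for full effect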
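Read-out basis: mP drop reported as inhibition | Assay system: Tagged CAL PDZ protein CerCALP, purified | Benchmarks: Unlabelled peptide for full inhibition, DMSO wells as neutral | Schedule: 1 h incubation at room temperature before polarization reading | Buffer or medium: Sodium phosphate/NaCl buffer pH 7.4 with TCEP, IgG, Thesit | Doses: Single point, 20 µM | Measured by: Fluorescence polarization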
APOBEC3G inh: blocks human APOBEC3G single-stranded DNA deamination; Q9HC16; recombinant A3G, ssDNA deamination FAM/TAMRA fluorescence; inhibition, % at 20 µM; hit rate 0.28% among 330,000; AID 493012;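 active = inhibition of at least 40% at 20 µM, with no more than 30% in the related APOBEC3A deaminase screen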;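 also: plate controls were DMSO wells with A3G for no effect and wells lacking A3G enzyme for full effect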
A3A conf: APOBEC3A (human) deaminase inhibition, confirmed; recombinant A3A, ssDNA deaminase UDG fluorescence assay; hit rate 63% among 1,400; AID 493151; inhibition, % at 20 µM; shares compounds with APOBEC3A inh;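 active = inhibition reaching a set limit, 80% of the first screen's cutoff, at 20 µM in any replicate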;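 also: plate controls were DMSO wells with A3A for no effect and wells lacking A3A enzyme for full effect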
UDG ctr A3A: inhibits UDG, flagging false APOBEC3A inhibitors. UDG counterscreen, FAM/TAMRA uracil oligo fluorescence. inhibition, % at 20 µM. 1,000 tested, under 10 active. AID 504714. shares compounds with APOBEC3A inh; call rule not given here
* hit, by the source's call; / = no result shown; ! = not confirmed by another sample. An excerpt weighted towards active compounds, which were near 1.7% of everything screened.

SMILES | APOBEC3A inh | Keap1-Nrf2 PPI | CAL PDZ FP-1 | C-LANA FP | CAL PDZ FP-2 | APOBEC3G inh | A3A conf | UDG ctr A3A
O=C(CNC(=O)c1ccccc1C(F)(F)F)N/N=C/c1cccs1 | -5 | -2 | 0 | 1 | -1 | -4 | / | /
Cc1ccc(Cl)c(OCC(=O)Nc2cccnc2)c1 | 44* | 4 | -1 | -2 | -3 | 4 | -3 | /
C/C(=N\O)C(C)Oc1ccc(Cl)cc1 (centres undefined) | -1 | 0 | -3 | -1 | / | -7 | / | /
O=C(N/N=C/c1ccc2c(c1)OCO2)c1ccc(COCC(F)(F)C(F)F)cc1 | 98* | 2 | -3 | 3 | -1 | -6 | -1 | -2
CC1(C)CC(NC(=O)C2CCN(S(=O)(=O)c3ccc(F)cc3)CC2)CC(C)(C)N1 | -1 | 0 | 6 | 0 | -1 | -6 | / | /
C[n+]1ccccc1/C=N/O | 65*! | -1 | -4 | 0 | 1 | 3 | 80* | -1
Cc1ccc(/C=N/Nc2nc3ccccc3s2)o1 | -1 | -2 | -2 | 2 | 1 | -9 | / | /
CCC(C)c1ccccc1NC(=O)c1cccc(-n2cnnn2)c1 (centres undefined) | 52* | -5 | -5 | -3 | -1 | 2 | 34* | -38
COc1cc(OC)cc(C(=O)OCC(=O)Nc2cccc(S(=O)(=O)NC3=NCCCCC3)c2)c1 | 88* | -10 | -1 | -1 | 8 | -1 | -4 | 2
Cc1ccc(NC(=O)c2nnn(-c3ccc4c(c3)OCCO4)c2N)cc1 | -2 | 0 | / | 0 | -1 | -11 | / | /
COCCN(CC(=O)Nc1cccc(C)c1C)C(=O)c1ccc(-n2cccn2)cc1 | 5 | -1 | / | -1 | 0 | -3 | / | /
CCCc1nc2sc3c(SCC(=O)NCc4ccco4)ncnc3c2c2c1CCC2 | 54* | -24 | 20 | 3 | -3 | 26 | 42* | -3
COc1ccc(NC(C)=[N+](C)CCNS(=O)(=O)c2ccc(Cl)cc2)cc1 | 46* | -4 | -2 | 2 | -3 | 14 | 29 | /
COc1cc(NC(=O)CSc2nnc3c(C)cc4cc(C)cc(C)c4n23)c(C(=O)O)cc1OC | -3 | 0 | -4 | 0 | 0 | -7 | / | /
N#C/C(=C/c1cccn1-c1cccc(C(=O)O)c1)c1ccc(Cl)cc1 | 70* | -5 | -1 | 7 | -1 | 20 | 65* | /
O=C(O)CCCNc1ccc(S(=O)(=O)N2CCCCC2)cc1 | -1 | -6 | 2 | 0 | 3 | -6 | / | /
O=C(CSc1ccccn1)N1CCc2ccccc21 | 66* | 0 | -4 | 2 | -1 | 6 | 23 | /
CCOc1cc(/C=C/c2cccc[n+]2C)ccc1OCC(=O)Nc1ccc(C)cc1 | 87* | 2 | -1 | 0 | -1 | 22 | 74* | -2
O=C(O)c1ccc(NC(=O)c2cccc(S(=O)(=O)Nc3ccc(C(=O)O)cc3)c2)cc1 | 2 | 3 | 0 | 7 | / | 3 | / | /
COc1ccc(NC(=O)/C(=C\c2ccncc2)NC(=O)c2ccccc2)cc1 | 0 | -3 | / | -2 | 0 | 0 | / | /
C/C(=N\OCC(=O)N/N=C/c1ccc(C)cc1O)c1cccs1 | 51* | -3 | -7 | 1 | -1 | -7 | -3 | 1
CC(=O)C1=C(C)N2CCN=C2S1 | -2 | -5 | -1 | 2 | -1 | -5 | / | /
CC1CCN(S(=O)(=O)c2ccc(NC(=O)CN3C(=O)NC(C)(c4ccccc4)C3=O)cc2)CC1 (centres undefined) | 49* | 4 | -3 | 1 | -2 | 4 | -3 | /
O=C(Cc1cccc(C(F)(F)F)c1)NCC(=O)Nc1cc(Cl)ccc1Cl | -5 | 0 | -2 | 1 | -2 | -11 | / | /
CC(C)COC(=O)N1CCCC1C(=O)Nc1nccs1 (centres undefined) | 54* | -3 | -1 | -1 | 0 | 22 | 27 | /
SMILES | APOBEC3A inh | Keap1-Nrf2 PPI | CAL PDZ FP-1 | C-LANA FP | CAL PDZ FP-2 | APOBEC3G inh | A3A conf | UDG ctr A3A
CC(C)CC(=O)N1CCN(c2ccc([N+](=O)[O-])cc2Cl)CC1 | 7 | 1 | 5 | 1 | 0 | -7 | / | /
Cn1ccsc1=NC(=O)c1ccc(=O)[nH]c1 | 59* | -6 | -1 | 0 | -3 | 18 | 4 | /
O=C(NCc1ccco1)c1nc(-c2ccc(F)cc2)no1 | 40* | -8 | -4 | 1 | -4 | -9 | -3 | -2
C=CCn1c(SCC(=O)O)nc2sc(CC)cc2c1=O | 2 | -2 | / | 1 | 1 | 3 | / | /
CC(=O)Nc1ccc(S(=O)(=O)N2CCN(Cc3cccc([N+](=O)[O-])c3)CC2)cc1 | -1 | -4 | -1 | 0 | 0 | -4 | / | /
CCOc1ccccc1NC(=O)C1CCN(C(=O)C2CC(=O)N(c3ccc(C)cc3)C2)CC1 (centres undefined) | 0 | -1 | / | -1 | 0 | -5 | / | /
Cc1ccc(CNC(=O)CCNC(=O)c2ccc([N+](=O)[O-])cc2)cc1 | 46* | 0 | -2 | 1 | -2 | 12 | 41* | 1
O=C(Nc1ccc(-c2cn3ccsc3n2)cc1)C1CC1 | 77* | -1 | 2 | -2 | -1 | -2 | 10 | -1
CCN(CC)CCNC(=O)c1ccc(NC(=O)C2CC(=O)N(c3ccc4c(c3)OCCO4)C2)cc1 (centres undefined) | 48* | 2 | -1 | -1 | 0 | 5 | 52* | -4
O=S(=O)(c1ccc(NC(=S)NCc2ccncc2)cc1)N1CCCCC1 | -5 | -3 | -1 | 1 | -1 | -8 | / | /
CCOC(=O)C1CCCN(CC(=O)Nc2cc(C)cc(C)c2)C1 (centres undefined) | 60* | -2 | 1 | 2 | 0 | 30 | 29 | /
CCOC(=O)N1CCN(c2c(NCc3cccs3)c(=O)c2=O)CC1 | -4 | 1 | / | 0 | -1 | -11 | / | /
C[n+]1ccccc1/C=C1\Sc2ccccc2N1CCO | 98* | -6 | -7 | -1 | -13 | 22 | 92* | -3
CC(=O)NS(=O)(=O)c1ccc(N=c2ssc3c2-c2ccc(C)cc2NC3(C)C)cc1 | -8 | -1 | -4 | 1 | -1 | -8 | / | /
O=C1N=C(N2CCOCC2)S/C1=C/c1cccs1 | 71* | 1 | -4 | -3 | -1 | -1 | -2 | -3
COc1ccc(NC(=O)CCN2CCN(S(=O)(=O)c3ccc(F)cc3)CC2)cc1 | -4 | 0 | / | -3 | -1 | 0 | / | /
O=C(CNC(=O)c1cccc(F)c1)OCC(=O)N1CCCCC1 | 41* | 3 | 3 | -2 | -3 | 2 | 2 | /
